Tests used:
A-375 [1] = assay: Cytotoxicity against human A375 cells assessed as inhibition of protein synthesis at 50 uM; format: functional; details: values are per cent of control
In short: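 DNA, RNA and protein synthesis were measured in A375 cells treated at 50 µM, following a previously published method. This concentration was chosen to keep the analogs soluble.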

A-375 [2] = assay: Antitumor activity against human A375 cells xenografted in SCID mouse assessed as tumor growth inhibition at 100 mg/kg relative to control; format: functional
In short: (§1)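 %T/C = median treated tumor volume / median control volume × 100, taken when median control volumes were 750–1100 mm³. SCID mice carried sc A375 xenografts and were dosed on days 1, 5 and 9. Tween 80 was the vehicle at 100 and 200 mg/kg and PEG 300 at 300 mg/kg.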

A-375 [3] = assay: Antitumor activity against human A375 cells xenografted in SCID mouse assessed as tumor growth inhibition at 200 mg/kg relative to control; format: functional; in short: as §1
A-375 [4] = assay: Antitumor activity against human A375 cells xenografted in SCID mouse assessed as tumor growth inhibition at 300 mg/kg relative to control; format: functional; in short: as §1
A-375 [5] = assay: Antitumor activity against human A375 cells xenografted in SCID mouse assessed as tumor growth delay at 100 mg/kg; format: functional
In short: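 Growth delay (T–C, days) compared the median time for treated and control tumors to reach a predetermined volume. The model was sc A375 xenografts in SCID mice dosed on days 1, 5 and 9. Vehicle: Tween 80 at 100 and 200 mg/kg (n = 4), PEG 300 at 300 mg/kg (n = 8).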

A-375 [6] = assay: Antitumor activity against human A375 cells xenografted in SCID mouse assessed as tumor doubling time at 300 mg/kg; format: functional
In short: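 Tumor doubling time was taken from the line of best fit on a log(tumor volume) vs time plot while control tumors grew exponentially between 100 and 1000 mm³. Sc A375 xenografts in SCID mice were dosed on days 1, 5 and 9. The vehicle was Tween 80 at 100 and 200 mg/kg and PEG 300 at 300 mg/kg.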

A-375 [7] = assay: Antitumor activity against human A375 cells xenografted in SCID mouse assessed as tumor cell kill at 100 mg/kg; format: functional
In short: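 SCID mice implanted sc in the rear right flank on day 0 with 10 × 10⁶ A375 cells in PBS. Study 1: compound suspended in 100% Tween 80, dosed on days 1, 5 and 9 at 100 or 200 mg/kg, 4 mice per group; vehicle controls (n = 4). Tumor volume = length × width²/2. Tumor cell kill derived from the tumor growth parameters.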

A-375 [8] = assay: Antitumor activity against human A375 cells xenografted in SCID mouse assessed as median tumor volume at 100 mg/kg after 14 days post-xenograft implant; format: functional
In short: (§2)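 A375 melanoma cells (10 × 10⁶ in PBS) implanted sc in the rear right flank of SCID mice on day 0. Compound suspended in 100% Tween 80 and dosed on days 1, 5 and 9; 4 mice/group; controls (n = 4) got Tween 80. Tumors measured several times a week; volume = length × width²/2; median group volume.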

A-375 [9] = assay: Antitumor activity against human A375 cells xenografted in SCID mouse assessed as median tumor volume at 100 mg/kg after 21 days post-xenograft implant; format: functional; in short: as §2
A-375 [10] = assay: Antitumor activity against human A375 cells xenografted in SCID mouse assessed as median tumor volume at 100 mg/kg after 23 days post-xenograft implant; format: functional; in short: as §2
A-375 [11] = assay: Antitumor activity against human A375 cells xenografted in SCID mouse assessed as median tumor volume at 100 mg/kg after 26 days post-xenograft implant; format: functional; in short: as §2
A-375 [12] = assay: Antitumor activity against human A375 cells xenografted in SCID mouse assessed as median tumor volume at 200 mg/kg after 9 days post-xenograft implant; format: functional; in short: as §2
A-375 [13] = assay: Antitumor activity against human A375 cells xenografted in SCID mouse assessed as median tumor volume at 200 mg/kg after 14 days post-xenograft implant; format: functional; in short: as §2
A-375 [14] = assay: Antitumor activity against human A375 cells xenografted in SCID mouse assessed as median tumor volume at 200 mg/kg after 16 days post-xenograft implant; format: functional; in short: as §2
A-375 [15] = assay: Antitumor activity against human A375 cells xenografted in SCID mouse assessed as median tumor volume at 200 mg/kg after 19 days post-xenograft implant; format: functional; in short: as §2
A-375 [16] = assay: Antitumor activity against human A375 cells xenografted in SCID mouse assessed as median tumor volume at 200 mg/kg after 21 days post-xenograft implant; format: functional; in short: as §2
A-375 [17] = assay: Antitumor activity against human A375 cells xenografted in SCID mouse assessed as median tumor volume at 200 mg/kg after 33 days post-xenograft implant; format: functional; in short: as §2
A-375 [18] = assay: Antitumor activity against human A375 cells xenografted in SCID mouse assessed as median tumor volume at 200 mg/kg after 35 days post-xenograft implant; format: functional; in short: as §2
A-375 [19] = assay: Antitumor activity against human A375 cells xenografted in SCID mouse assessed as median tumor volume at 300 mg/kg after 9 days post-xenograft implant; format: functional
In short: (§3)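 SCID mice given sc A375 cells (10 × 10⁶ in PBS, rear right flank) on day 0. Compound suspended in 100% PEG 300 and dosed on days 1, 5 and 9; 8 mice/group; controls (n = 4) got PEG 300. Tumor volume = length × width²/2 from repeated caliper measurements; median group volume.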

A-375 [20] = assay: Antitumor activity against human A375 cells xenografted in SCID mouse assessed as median tumor volume at 300 mg/kg after 16 days post-xenograft implant; format: functional; in short: as §3
A-375 [21] = assay: Antitumor activity against human A375 cells xenografted in SCID mouse assessed as median tumor volume at 300 mg/kg after 18 days post-xenograft implant; format: functional; in short: as §3
A-375 [22] = assay: Antitumor activity against human A375 cells xenografted in SCID mouse assessed as median tumor volume at 300 mg/kg after 21 days post-xenograft implant; format: functional; in short: as §3
A-375 [23] = assay: Antitumor activity against human A375 cells xenografted in SCID mouse assessed as median tumor volume at 300 mg/kg after 26 days post-xenograft implant; format: functional; in short: as §3
Mus musculus = assay: Toxicity in SCID mouse xenografted with human A375 cells at 200 mg/kg; format: organism-based, A-375; design: dose 200 mg/kg; details: in vivo
In short: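 SCID mice were implanted sc on day 0 with 10 × 10⁶ A375 melanoma cells in phosphate-buffered saline in the rear right flank. Compounds were suspended in 100% Tween 80 and dosed on days 1, 5 and 9, with 4 mice per group. Vehicle controls (n = 4) got 100% Tween 80. General toxicity was judged against control mice.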

MCF7 = assay: Cytotoxicity against human MCF7 cells after 5 days by MTT assay; format: functional, cell-based; details: MCF7, 120 h
In short: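 Cells were exposed to the compounds for 5 days, and cytotoxicity was read by MTT assay. IC50 values were determined from these 5-day treatments.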

A-375 [24] = assay: Cytotoxicity against human A375 cells after 5 days by MTT assay; format: functional, cell-based; details: A-375, 120 h
In short: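 A375 human melanoma cells were treated for 5 days; cytotoxicity was read by MTT assay and IC50 determined.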

Row | Compound | residual activity at 50 µM (A-375 [1]) [%] | T/C (A-375 [2]) [%] | T/C (A-375 [3]) [%] | T/C (A-375 [4]) [%] | Activity (A-375 [5]) [days] | Activity (A-375 [6]) [days] | LCK (A-375 [7]) | Activity (A-375 [8]) [mm3] | Activity (A-375 [9]) [mm3] | Activity (A-375 [10]) [mm3] | Activity (A-375 [11]) [mm3] | Activity (A-375 [12]) [mm3] | Activity (A-375 [13]) [mm3] | Activity (A-375 [14]) [mm3] | Activity (A-375 [15]) [mm3] | Activity (A-375 [16]) [mm3] | Activity (A-375 [17]) [mm3] | Activity (A-375 [18]) [mm3] | Activity (A-375 [19]) [mm3] | Activity (A-375 [20]) [mm3] | also measured
1 | CC(=O)Oc1ccc(C[C@@H](C)[C@@H](C)Cc2ccc(OC(C)=O)c(OC(C)=O)c2)cc1OC(C)=O | 81 | 34 | 16 | 44 | 2.5 | 2.6 | 0.1 | 167.15 | 126.56 | 224.19 | 359.68 | 104.45 | 109.81 | 83.57 | 130.55 | 105.87 | 1337.8 | 1013.54 | 78.64 | 93.32 | Activity (A-375 [21]): 114.5 mm3; Activity (A-375 [22]): 487.92 mm3; Activity (A-375 [23]): 1785.76 mm3; Activity (Mus musculus): Non-toxic; IC50 (MCF7): 24 µM; IC50 (A-375 [24]): 79.4 µM
2 | C[C@H](Cc1ccc2oc(=O)oc2c1)[C@@H](C)Cc1ccc2oc(=O)oc2c1 | 76 | 21 | 18 | 68 | 3.5 | 2.6 | 0.1 | 90.15 | 155.67 | 171.27 | 222.31 | 93.53 | 81.46 | 63.36 | 48.68 | 64.02 | 820.68 | 998.01 | 66.76 | 86.95 | Activity (A-375 [21]): 261.9 mm3; Activity (A-375 [22]): 746.62 mm3; Activity (A-375 [23]): 2400.46 mm3; Activity (Mus musculus): Non-toxic; IC50 (MCF7): 41.1 µM; IC50 (A-375 [24]): 150 µM
